ChEMBL document CHEMBL4392861, “Synthesis and evaluation of the HIF-1α inhibitory activities of novel ursolic acid tetrazole derivatives” (Bioorg Med Chem Lett, 2019)

Experiments:
Assay type in all cases: cell-based
Hep 3B2 [1] = test: Cytotoxicity against human Hep3B cells assessed as reduction in cell viability after 24 hrs by MTT assay
Method in brief: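 Hep3B cells exposed to compounds for 24 h under normoxic conditions; viability read by MTT assay; IC50 from mean ± SE, n=3.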

[2] = biological target: Hypoxia-inducible factor 1-alpha (Homo sapiens, UniProt Q16665); test: Inhibition of hypoxia-induced HIF1alpha transcriptional activity in human Hep3B cells after 24 hrs in hypoxic condition by HRE-dependent dual luciferase reporter gene assay
Method in brief: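 Hep3B cells transiently co-transfected with pGL3-HRE-luciferase and pRL-CMV vectors, incubated 24 h, then treated with compounds for 24 h under hypoxia. Luciferase activity measured […]. IC50 given as mean ± SE, n=3.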

Hep 3B2 [3] = test: Cytotoxicity against human Hep3B cells assessed as reduction in cell viability up to 30 uM after 24 hrs in presence of 20% O2 by MTT assay; details: hep 3b2, 24 h
Method in brief: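 Hep3B cells treated with the indicated concentrations (up to 30 µM) for 24 h, then viability determined by MTT assay.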

| SMILES | IC50 [2] | inhibition [2] | IC50 (Hep 3B2 [1]) | Activity (Hep 3B2 [3]) |
| --- | --- | --- | --- | --- |
| C[C@H]1[C@H](C)CC[C@]2(C(=O)OCCNc3cccc(-c4nnn[nH]4)c3)CC[C@]3(C)C(=CC[C@@H]4[C@@]5(C)CCC(=O)C(C)(C)[C@@H]5CC[C@]43C)[C@H]12 | > 100 µM |  | > 100 µM |  |
| C[C@H]1[C@H](C)CC[C@]2(C(=O)Nc3nnn[nH]3)CC[C@]3(C)C(=CC[C@@H]4[C@@]5(C)CCC(=O)C(C)(C)[C@@H]5CC[C@]43C)[C@H]12 | 18.1 µM |  | > 100 µM |  |
| C[C@H]1[C@H](C)CC[C@]2(C(=O)OCCNc3ccccc3-c3nnn[nH]3)CC[C@]3(C)C(=CC[C@@H]4[C@@]5(C)CC[C@H](O)C(C)(C)[C@@H]5CC[C@]43C)[C@H]12 | > 100 µM |  | > 100 µM |  |
| C[C@H]1[C@H](C)CC[C@]2(C(=O)OCCCNc3nnn[nH]3)CC[C@]3(C)C(=CC[C@@H]4[C@@]5(C)CCC(=O)C(C)(C)[C@@H]5CC[C@]43C)[C@H]12 | 16.7 µM |  | > 100 µM |  |
| C[C@H]1[C@H](C)CC[C@]2(C(=O)OCCCNc3cccc(-c4nnn[nH]4)c3)CC[C@]3(C)C(=CC[C@@H]4[C@@]5(C)CCC(=O)C(C)(C)[C@@H]5CC[C@]43C)[C@H]12 | > 100 µM |  | > 100 µM |  |
| C[C@H]1[C@H](C)CC[C@]2(C(=O)OCCCNc3ccccc3-c3nnn[nH]3)CC[C@]3(C)C(=CC[C@@H]4[C@@]5(C)CCC(=O)C(C)(C)[C@@H]5CC[C@]43C)[C@H]12 | > 100 µM |  | > 100 µM |  |
| C[C@H]1[C@H](C)CC[C@]2(C(=O)OCCn3nnnc3-c3ccccc3)CC[C@]3(C)C(=CC[C@@H]4[C@@]5(C)CC[C@H](O)C(C)(C)[C@@H]5CC[C@]43C)[C@H]12 | 18.1 µM |  | > 100 µM |  |
| COc1ccc(-c2nnnn2CCOC(=O)[C@]23CC[C@@H](C)[C@H](C)[C@H]2C2=CC[C@@H]4[C@@]5(C)CC[C@H](O)C(C)(C)[C@@H]5CC[C@@]4(C)[C@]2(C)CC3)cc1 | > 100 µM |  | > 100 µM |  |
| CCCC(=O)O[C@H]1CC[C@]2(C)[C@H]3CC=C4[C@@H]5[C@@H](C)[C@H](C)CC[C@]5(C(=O)Nc5nnn[nH]5)CC[C@@]4(C)[C@]3(C)CC[C@H]2C1(C)C | 1.4 µM |  | 4.7 µM |  |
| C[C@H]1[C@H](C)CC[C@]2(C(=O)OCCNc3ccc(-c4nnn[nH]4)cc3)CC[C@]3(C)C(=CC[C@@H]4[C@@]5(C)CC[C@H](O)C(C)(C)[C@@H]5CC[C@]43C)[C@H]12 | 26.2 µM |  | > 100 µM |  |
| C[C@H]1[C@H](C)CC[C@]2(C(=O)OCCn3nnnc3-c3ccc4c(c3)OCO4)CC[C@]3(C)C(=CC[C@@H]4[C@@]5(C)CC[C@H](O)C(C)(C)[C@@H]5CC[C@]43C)[C@H]12 | > 100 µM |  | > 100 µM |  |
| C[C@H]1[C@H](C)CC[C@]2(C(=O)OCCCNc3ccc(-c4nnn[nH]4)cc3)CC[C@]3(C)C(=CC[C@@H]4[C@@]5(C)CC[C@H](O)C(C)(C)[C@@H]5CC[C@]43C)[C@H]12 | > 100 µM |  | > 100 µM |  |
| C[C@H]1[C@H](C)CC[C@]2(C(=O)Nc3nnn[nH]3)CC[C@]3(C)C(=CC[C@@H]4[C@@]5(C)CC/C(=N\Nc6ccccc6)C(C)(C)[C@@H]5CC[C@]43C)[C@H]12 | 2.2 µM |  | 11.9 µM |  |
| C[C@H]1[C@H](C)CC[C@]2(C(=O)OCCCNc3ccccc3-c3nnn[nH]3)CC[C@]3(C)C(=CC[C@@H]4[C@@]5(C)CC[C@H](O)C(C)(C)[C@@H]5CC[C@]43C)[C@H]12 | > 100 µM |  | > 100 µM |  |
| C[C@H]1[C@H](C)CC[C@]2(C(=O)O)CC[C@]3(C)C(=CC[C@@H]4[C@@]5(C)CC(=C\c6ccc(Cl)cc6)/C(=N\NC(=N)N)C(C)(C)[C@@H]5CC[C@]43C)[C@H]12 | 4 µM |  | > 100 µM |  |

Further lines, with some results ahead:

| IC50 [2] | inhibition [2] | SMILES | IC50 (Hep 3B2 [1]) | Activity (Hep 3B2 [3]) |
| --- | --- | --- | --- | --- |
| > 100 µM |  | C[C@H]1[C@H](C)CC[C@]2(C(=O)OCCCNc3ccc(-c4nnn[nH]4)cc3)CC[C@]3(C)C(=CC[C@@H]4[C@@]5(C)CCC(=O)C(C)(C)[C@@H]5CC[C@]43C)[C@H]12 | > 100 µM |  |
| 8.9 µM |  | C[C@H]1[C@H](C)CC[C@]2(C(=O)OCCNc3cccc(-c4nnn[nH]4)c3)CC[C@]3(C)C(=CC[C@@H]4[C@@]5(C)CC[C@H](O)C(C)(C)[C@@H]5CC[C@]43C)[C@H]12 | > 100 µM |  |
| 4.7 µM | Dose-dependent effect | CC(=O)O[C@H]1CC[C@]2(C)[C@H]3CC=C4[C@@H]5[C@@H](C)[C@H](C)CC[C@]5(C(=O)Nc5nnn[nH]5)CC[C@@]4(C)[C@]3(C)CC[C@H]2C1(C)C | > 100 µM | Non-Toxic |
| 8.5 µM |  | C[C@H]1[C@H](C)CC[C@]2(C(=O)OCCNc3nnn[nH]3)CC[C@]3(C)C(=CC[C@@H]4[C@@]5(C)CC[C@H](O)C(C)(C)[C@@H]5CC[C@]43C)[C@H]12 | > 100 µM |  |
| > 100 µM |  | C[C@H]1[C@H](C)CC[C@]2(C(=O)OCCNc3ccccc3-c3nnn[nH]3)CC[C@]3(C)C(=CC[C@@H]4[C@@]5(C)CCC(=O)C(C)(C)[C@@H]5CC[C@]43C)[C@H]12 | > 100 µM |  |
| 18.1 µM |  | C[C@H]1[C@H](C)CC[C@]2(C(=O)OCCNc3ccc(-c4nnn[nH]4)cc3)CC[C@]3(C)C(=CC[C@@H]4[C@@]5(C)CCC(=O)C(C)(C)[C@@H]5CC[C@]43C)[C@H]12 | > 100 µM |  |
| 14.2 µM |  | C[C@H]1[C@H](C)CC[C@]2(C(=O)OCCNc3nnn[nH]3)CC[C@]3(C)C(=CC[C@@H]4[C@@]5(C)CCC(=O)C(C)(C)[C@@H]5CC[C@]43C)[C@H]12 | > 100 µM |  |
| 1.6 µM |  | C[C@H]1[C@H](C)CC[C@]2(C(=O)Nc3nnn[nH]3)CC[C@]3(C)C(=CC[C@@H]4[C@@]5(C)CC[C@H](OC(=O)C(F)(F)F)C(C)(C)[C@@H]5CC[C@]43C)[C@H]12 | 6.4 µM |  |
| > 100 µM |  | C[C@H]1[C@H](C)CC[C@]2(C(=O)O)CC[C@]3(C)C(=CC[C@@H]4[C@@]5(C)CC[C@H](O)C(C)(C)[C@@H]5CC[C@]43C)[C@H]12 [URSOLIC ACID] |  |  |
| 13.3 µM |  | C[C@H]1[C@H](C)CC[C@]2(C(=O)Nc3nnn[nH]3)CC[C@]3(C)C(=CC[C@@H]4[C@@]5(C)CC[C@H](O)C(C)(C)[C@@H]5CC[C@]43C)[C@H]12 | > 100 µM |  |
| 13.2 µM |  | C[C@H]1[C@H](C)CC[C@]2(C(=O)OCCCNc3cccc(-c4nnn[nH]4)c3)CC[C@]3(C)C(=CC[C@@H]4[C@@]5(C)CC[C@H](O)C(C)(C)[C@@H]5CC[C@]43C)[C@H]12 | > 100 µM |  |
| 7.5 µM |  | C[C@H]1[C@H](C)CC[C@]2(C(=O)OCCCn3nnnc3-c3ccc(Cl)cc3)CC[C@]3(C)C(=CC[C@@H]4[C@@]5(C)CC[C@H](O)C(C)(C)[C@@H]5CC[C@]43C)[C@H]12 | > 100 µM |  |
| 83 µM |  | C[C@H]1[C@H](C)CC[C@]2(C(=O)OCCCn3nnnc3-c3ccc4c(c3)OCO4)CC[C@]3(C)C(=CC[C@@H]4[C@@]5(C)CC[C@H](O)C(C)(C)[C@@H]5CC[C@]43C)[C@H]12 | > 100 µM |  |
| 0.8 µM |  | C[C@H]1[C@H](C)CC[C@]2(C(=O)Nc3nnn[nH]3)CC[C@]3(C)C(=CC[C@@H]4[C@@]5(C)CC[C@H](OC(=O)c6ccccc6)C(C)(C)[C@@H]5CC[C@]43C)[C@H]12 | 18.5 µM |  |
| 10.3 µM |  | C[C@H]1[C@H](C)CC[C@]2(C(=O)OCCCNc3nnn[nH]3)CC[C@]3(C)C(=CC[C@@H]4[C@@]5(C)CC[C@H](O)C(C)(C)[C@@H]5CC[C@]43C)[C@H]12 | > 100 µM |  |
| 27.4 µM |  | COc1ccc(-c2nnnn2CCCOC(=O)[C@]23CC[C@@H](C)[C@H](C)[C@H]2C2=CC[C@@H]4[C@@]5(C)CC[C@H](O)C(C)(C)[C@@H]5CC[C@@]4(C)[C@]2(C)CC3)cc1 | > 100 µM |  |
| 36.9 µM |  | C[C@H]1[C@H](C)CC[C@]2(C(=O)OCn3ncn(-c4ccccc4)c3=O)CC[C@]3(C)C(=CC[C@@H]4[C@@]5(C)CC[C@H](O)C(C)(C)[C@@H]5CC[C@]43C)[C@H]12 | > 100 µM |  |
| 40 µM |  | C[C@H]1[C@H](C)CC[C@]2(C(=O)OCCCn3nnnc3-c3ccccc3)CC[C@]3(C)C(=CC[C@@H]4[C@@]5(C)CC[C@H](O)C(C)(C)[C@@H]5CC[C@]43C)[C@H]12 | > 100 µM |  |
| 76.4 µM |  | C[C@H]1[C@H](C)CC[C@]2(C(=O)OCCn3nnnc3-c3ccc(Cl)cc3)CC[C@]3(C)C(=CC[C@@H]4[C@@]5(C)CC[C@H](O)C(C)(C)[C@@H]5CC[C@]43C)[C@H]12 | > 100 µM |  |
